Experimental data of several laboratories.
Each line is one published result; the experiments were not run side by side.
Effect on: enzyme activity
Action: inhibitor
gag-pol reverse transcriptase: Gag-Pol polyprotein, reverse transcriptase (gag-pol, Human immunodeficiency virus 1, UniProt P03366)
ERBB2: Receptor tyrosine-protein kinase erbB-2 (ERBB2, Homo sapiens, UniProt P04626)
gyrA: DNA gyrase subunit A (gyrA, Escherichia coli K-12, UniProt P0AES4)

Structure (SMILES) | target | test | conditions | IC50 [nM]
N#Cc1ccc(Nc2nc(N)cc(Oc3ccc(-c4ccc(C#N)c(F)c4)cc3F)n2)cc1 | gag-pol reverse transcriptase | – | – | 70
C=CC(=O)Nc1cc(Nc2nccc(Nc3cc(Cl)c(F)cc3C(C)(C)O)n2)c(OC)cc1N1CC[C@@H](N(C)C)C1 | ERBB2 | – | with preincubation | 392
CC(C)Oc1c(N)ccc(C(=O)Nc2ccc(C(=O)N[C@@H](CC(N)=O)C(=O)Nc3ccc(C(=O)Nc4ccc(C(=O)Nc5ccc(C(=O)O)cc5)c(O)c4OC(C)C)cc3)cc2)c1O | gyrA | – | – | 50000
CC1(C)C(/C=C/C=C2/N(CCCc3ccccc3)c3ccc(Cl)cc3C2(C)C)=[N+](CCCc2ccccc2)c2ccc(Cl)cc21 | Protein arginine N-methyltransferase 6 (PRMT6, Homo sapiens, UniProt Q96LA8) | radiometric | – | 1660
Cc1cc(/C=C/C#N)cc(C)c1Nc1ccnc(Nc2ccc(C#N)cc2)n1 | gag-pol reverse transcriptase | – | – | 14
CC(C)Oc1c(NC(=O)c2ccc(NC(=O)[C@H](CC(N)=O)NC(=O)c3ccc(NC(=O)c4ccccc4)cc3)cc2)ccc(C(=O)Nc2ccc(C(=O)O)cc2)c1O | gyrA | – | – | 4000
Cc1cc(C)cc(S(=O)(=O)c2c(C(=O)NCCNS(=O)(=O)c3ccc(-c4ccccc4)cc3)[nH]c3ccc(Cl)cc23)c1 | gag-pol reverse transcriptase | ELISA | – | 180
CC(C)Oc1c(NC(=O)c2ccc(NC(=O)[C@H](CC(N)=O)NC(=O)c3ccc(NC(=O)c4ccc(NC(=O)c5ccc([N+](=O)[O-])cc5)cc4)cc3)cc2)ccc(C(=O)Nc2ccc(C(=O)O)cc2)c1O | gyrA | – | – | 2500
N#Cc1ccc(Nc2nc(N)cc(Oc3ccc(-c4cccc(C#N)c4)cc3)n2)cc1 | gag-pol reverse transcriptase | – | – | 700
Cc1cc(C)cc(S(=O)(=O)c2c(C(=O)NCCCCNS(=O)(=O)c3ccc(C#N)cc3)[nH]c3ccc(Cl)cc23)c1 | gag-pol reverse transcriptase | ELISA | – | 120
COc1ccc2c(Oc3ccc4c(C(=O)Nc5ccccc5N)cccc4c3)ccnc2c1 | ERBB2 | – | – | > 500
Cc1cc(C)cc(S(=O)(=O)c2c(C(=O)NCCCCCNS(=O)(=O)c3ccc(Cl)cc3)[nH]c3ccc(Cl)cc23)c1 | gag-pol reverse transcriptase | ELISA | – | 120
CC(C)Oc1c(NC(=O)c2ccc(NC(=O)[C@H](CC(N)=O)NC(=O)c3ccc(NC(=O)C(C)Sc4ccc(C#N)cc4)cc3)cc2)ccc(C(=O)Nc2ccc(C(=O)O)cc2)c1O (some centres unmarked) | gyrA | – | – | 800
Cc1cc(C)cc(S(=O)(=O)c2c(C(=O)NCCCNS(=O)(=O)c3cccc(F)c3)[nH]c3ccc(Cl)cc23)c1 | gag-pol reverse transcriptase | ELISA | – | 130
CC(=O)N[C@@H]1[C@@H](O)[C@H](O)[C@@H](CO)S[C@@H]1OP(=O)(O)OP(=O)(O)OC[C@H]1O[C@@H](n2ccc(=O)[nH]c2=O)[C@H](O)[C@@H]1O | UDP-N-acetylglucosamine--peptide N-acetylglucosaminyltransferase 110 kDa subunit (OGT, Homo sapiens, UniProt O15294) | – | – | 78800
Cc1cc(C)cc(S(=O)(=O)c2c(C(=O)NCCCNS(=O)(=O)c3ccc([N+](=O)[O-])cc3)[nH]c3ccc(Cl)cc23)c1 | gag-pol reverse transcriptase | ELISA | – | 120
COc1cc(/C=C2\SC(=O)NC2=O)cc(F)c1OCCNc1nc2c(cnn2C2CCCC2)c(=O)[nH]1 | cGMP-dependent 3',5'-cyclic phosphodiesterase (PDE2A, Homo sapiens, UniProt O00408) | – | – | 167
